{"source": "paper PMC11975418", "about": "(Nature medicine, 2023)", "key": {"[1]": {"test_system": "C57BL/6J mice", "assay": "Mechanical allodynia of hind paws", "assay_type": "in vivo, mouse", "details": "30 mg/kg ACY-1215 co-administered with 0.3 or 1 mg/kg IACS-010759"}, "[2]": {"test_system": "C57BL/6J mice", "assay": "Sensorimotor function", "assay_type": "in vivo, mouse"}, "[3]": {"test_system": "C57BL/6J mice", "assay_type": "in vivo, mouse", "details": "30 mg/kg ACY-1215 co-administered with IACS-010759"}, "[4]": {"test_system": "C57BL/6J mice", "assay": "Spontaneous pain", "assay_type": "in vivo, mouse"}, "[5]": {"test_system": "DRG neurons", "assay": "Mitochondrial function", "assay_type": "in vivo, mouse"}, "[6]": {"assay": "AML trial", "assay_type": "in vivo, human", "details": "for Average highest lactate level during OXPHOS: AML", "summary_of_the_method": "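Both trials graded adverse events with NCI CTCAE v4.03. In the AML trial, all patients had close monitoring of lactate, blood pH and electrolytes. Patients with lactate >4 mmol/L, pH <7.30 and symptoms were hospitalised for at least 24 h. Dose-limiting lactic acidosis was lactate >4.0 mmol/L, pH <7.35, low CO2, raised anion gap and/or symptoms, confirmed by arterial sampling.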"}, "[7]": {"test_system": "PDX AML-04030094 model", "assay": "Survival of AML PDX mice", "assay_type": "in vivo, mouse", "details": "1 mg/kg oral, 5-days on/2-days off, NSG AML PDX mice"}, "[8]": {"test_system": "blasts from the spleen of NSG mice", "assay": "Baseline OCR of blasts from the spleen of NSG mice", "assay_type": "in vivo, mouse", "details": "0.1 and 0.3 mg/kg, 5-days on/2-days off", "summary_of_the_method": "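Female NSG mice received 250 cGy cesium irradiation 24 h before tail-vein injection of 0.5 × 10^5 AML PDX cells. Mice were randomized (n=9/group) to vehicle (0.5% methylcellulose) or 0.1, 0.3, 1 or 5 mg/kg test compound, 5 days on/2 days off. Spleens were taken at euthanasia for baseline OCR of blasts. N=5 biologically independent samples; two-sided unpaired t-test.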"}, "[9]": {"test_system": "advanced solid tumors", "assay": "Solid Tumor trial: response by RECISTv1.1", "assay_type": "in vivo, human"}, "[10]": {"assay": "Human plasma concentrations of IACS-010759", "assay_type": "in vivo", "summary_of_the_method": "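Patient plasma (50 μL) was extracted with acetonitrile containing diclofenac internal standard, vortexed 10 min and spun 2000 g for 10 min. Extract was diluted 1:1 with water for LC-MS/MS with the column at 40 °C. MRM transitions were m/z 563.1>172.1 for analyte and 295.9>151.2 for standard. The method was validated over 0.05–50.0 ng/mL.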"}, "[11]": {"test_system": "ATF3", "assay": "ATF3 expression in DRG", "assay_type": "in vivo, mouse", "details": "1 or 5 mg/kg", "summary_of_the_method": "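Mice received test compound (1 or 5 mg/kg) or vehicle orally, once daily, 5 days on/2 off, then another 5 days. DRG were taken 12 days after the last dose and processed as PFA-fixed, OCT-embedded 14 μm frozen sections. Sections were incubated overnight with anti-ATF3 (1:500) in PBS with 2% donkey serum and 0.1% saponin, then Alexa 594 secondary and DAPI. Imaging was confocal. Positive control was spared-nerve-injury DRG; staining was repeated three times.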"}, "[12]": {"test_system": "C57BL/6J mice", "assay": "Intraepidermal nerve fiber density in hind paw skin", "assay_type": "in vivo, mouse", "details": "highest dose", "summary_of_the_method": "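Male C57BL/6J mice were given vehicle (0.5% methylcellulose) or 1 or 5 mg/kg test compound by oral gavage once daily, 5 days on/2 off, then a further 5 days on. Glabrous hind paw skin was collected 12 days after the final dose. PGP9.5-stained fibres crossing the collagen-stained dermal–epidermal junction were counted by confocal microscopy as IENFs/mm, five random images per mouse. n=12/8/8; one-way ANOVA with Dunnett's; mean ± SE.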"}, "[13]": {"test_system": "relapsed/refractory AML", "assay": "AML trial: response by European LeukemiaNet 2017", "assay_type": "in vivo, human", "details": "n=17", "summary_of_the_method": "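Relapsed/refractory AML patients were dosed by cohort. Cohorts 1–2 got 0.5 or 1.0 mg on Day 1 and Day 8 of cycle 1, then daily in later cycles. Cohorts 3–4 got induction of 2.0 or 2.5 mg daily on Days 1–7. Maintenance followed at 0.5 mg once weekly (cohort 3) or 1.0 mg thrice weekly (cohort 4).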"}, "[14]": {"assay": "Plasma IACS-010759 exposure versus venous lactate in AML and Solid Tumor cohorts", "assay_type": "in vivo, human"}, "[15]": {"assay": "Plasma lactate in NSG and B6 mice", "assay_type": "in vivo, mouse", "details": "escalating doses"}, "[16]": {"assay": "Solid Tumor trial", "assay_type": "in vivo, human", "details": "for Average highest lactate level during OXPHOS: Solid Tumors"}, "[17]": {"test_system": "AML blasts", "assay": "Seahorse oxygen consumption rate of AML blasts from treated patients", "assay_type": "cell-based, human", "summary_of_the_method": "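Fresh heparinised patient blood was mixed with equal-volume EasySep buffer and depleted of CD3/CD19-positive cells with an antibody cocktail. Isolated blasts were counted and used immediately for Seahorse basal and maximal OCR, normalised to cell number, with 2–6 technical replicates. Sampling was pre-dose (C1D1), after one week (C1D7/C1D14) and during extended dosing (C1D15/21/28). A two-sided paired t-test was used.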"}, "[18]": {"test_system": "mitochondrial complex I", "details": "by binding the ND1 subunit at the entrance to the quinone binding channel; cited from earlier work"}, "[19]": {"test_system": "AML blasts", "assay": "Intracellular metabolites in AML blasts", "assay_type": "cell-based, human"}, "[20]": {"test_system": "AML blasts", "assay": "Ratio of mitochondrial to genomic DNA in AML blasts", "assay_type": "cell-based, human", "details": "pre- vs post-dose Day 16/21/27/28; p=0.04"}, "[21]": {"details": "30 mg/kg ACY-1215 co-administered with IACS-010759"}, "[22]": {"details": "end of the first 7-day QD dosing vs pre-treatment"}, "[23]": {"details": "blasts from Patient 17 (highest exposure), p<0.01"}}, "data": [{"smiles": "O=C(CCCCCCNC(=O)c1cnc(N(c2ccccc2)c2ccccc2)nc1)NO", "note": "[ACY-1215, reference compound]", "values": [{"measurement": "effect on IACS-010759-induced mechanical allodynia", "setting": "[1]", "result": "significantly attenuated"}, {"measurement": "effect on IACS-010759-induced sensorimotor deficits", "setting": "[2]; [21]", "result": "prevented"}, {"measurement": "effect on IACS-010759-induced damage to the myelin of the sciatic nerve", "setting": "[3]", "result": "prevented"}, {"measurement": "effect on IACS-010759-induced spontaneous pain", "setting": "[4]; [21]", "result": "prevented"}, {"measurement": "effect on IACS-010759-induced reduction of OCR in the DRG", "setting": "[5]; [21]", "result": "did not prevent"}]}, {"smiles": "Cc1nc(-c2nc(-c3ccc(OC(F)(F)F)cc3)no2)nn1Cc1cccc(N2CCC(S(C)(=O)=O)CC2)c1", "note": "[IACS-010759]", "values": [{"measurement": "recommended phase 2 dose (RP2D)", "setting": "[6]; AML and Solid Tumor trials", "result": "no RP2D was established"}, {"measurement": "grade 1–2 TRAE: elevated blood lactate", "setting": "[6]; AML trial patients", "result": 35, "unit": "%"}, {"measurement": "grade 1–2 TRAE: myalgia", "setting": "[6]; AML trial patients", "result": 6, "unit": "%"}, {"measurement": "grade 1–2 TRAE: peripheral neuropathy", "setting": "[6]; AML trial patients", "result": 12, "unit": "%"}, {"measurement": "grade ≥3 TRAE: peripheral neuropathy", "setting": "[6]; AML trial patients", "result": 6, "unit": "%"}, {"measurement": "Average highest lactate level during OXPHOS", "setting": "[6]; NP (N=6)", "result": 3.9, "unit": "mmol/L"}, {"measurement": "Average highest lactate level during OXPHOS", "setting": "[6]; Non-NP (N=11)", "result": 3.0, "unit": "mmol/L"}, {"measurement": "extension of median survival", "setting": "[7]", "result": 7, "unit": "days"}, {"measurement": "modulation of baseline OCR", "setting": "[8]", "result": "induced moderate modulation of baseline OCR"}, {"measurement": "patients with best response of RECISTv1.1 stable disease", "setting": "[9]", "result": "eight"}, {"measurement": "maintenance of plasma levels of ≥20 nM", "setting": "[10]; AML and Solid Tumor trials, all dosing schedules", "result": "not maintained with any dosing schedule"}, {"measurement": "terminal half-life", "setting": "[10]; plasma, patients", "result": "approximately 16 hours"}, {"measurement": "expression of ATF3", "setting": "[11]", "result": "did not increase"}, {"measurement": "intraepidermal nerve fiber density (IENF) in hind paw skin", "setting": "[12]", "result": "reduced intraepidermal nerve fiber density"}, {"measurement": "balance and fine motor function", "setting": "[2]; beam walk test, vs vehicle-treated mice", "result": "significant decrease in balance and fine motor function"}, {"measurement": "response (European LeukemiaNet 2017)", "setting": "[13]", "result": "No patient in the AML trial responded"}, {"measurement": "drug exposure associated with increased probability of elevated lactate", "setting": "[14]; equivalent of the nM value", "result": "> 4.5", "unit": "ng/mL"}, {"measurement": "drug exposure associated with increased probability of elevated lactate", "setting": "[14]; plasma IACS-010759, AML and Solid Tumor cohorts", "result": "> 8", "unit": "nM"}, {"measurement": "plasma lactate", "setting": "[15]; C56Bl6 mice", "result": "elevated by all doses"}, {"measurement": "plasma lactate", "setting": "[15]; NSG mice", "result": "only elevated by the 5 mg/kg dose"}, {"measurement": "patients with grade 1–3 peripheral neuropathy", "setting": "[16]; Solid Tumor trial", "result": 11, "unit": "patients"}, {"measurement": "grade 1–2 TRAE: myalgia", "setting": "[16]; Solid Tumor trial patients", "result": 30, "unit": "%"}, {"measurement": "grade 1–2 TRAE: peripheral neuropathy", "setting": "[16]; Solid Tumor trial patients", "result": 35, "unit": "%"}, {"measurement": "grade 1–2 TRAE: vomiting", "setting": "[16]; Solid Tumor trial patients", "result": 30, "unit": "%"}, {"measurement": "grade ≥3 TRAE: elevated blood lactate", "setting": "[16]; Solid Tumor trial patients", "result": 9, "unit": "%"}, {"measurement": "grade ≥3 TRAE: nausea", "setting": "[16]; Solid Tumor trial patients", "result": 9, "unit": "%"}, {"measurement": "grade ≥3 TRAE: peripheral neuropathy", "setting": "[16]; Solid Tumor trial patients", "result": 4, "unit": "%"}, {"measurement": "painful neuropathy", "setting": "[16]; Solid Tumor trial patients", "result": "not observed"}, {"measurement": "Average highest lactate level during OXPHOS", "setting": "[16]; NP (N=11)", "result": 4.5, "unit": "mmol/L"}, {"measurement": "Average highest lactate level during OXPHOS", "setting": "[16]; Non-NP (N=12)", "result": 2.6, "unit": "mmol/L"}, {"measurement": "patients with >25% reduction in baseline OCR in blasts", "setting": "[17]; [22]", "result": "6/12"}, {"measurement": "patients with >25% reduction in maximal OCR in blasts", "setting": "[17]; [22]", "result": "8/12"}, {"measurement": "patients in whom the decrease in baseline OCR was not maintained", "setting": "[17]; extended dosing, among patients with >25% reduction", "result": "2/6"}, {"measurement": "inhibition of mitochondrial complex I", "setting": "[18]", "result": "selectively inhibited mitochondrial complex I"}, {"measurement": "NAD+ levels", "setting": "[19]; blasts from Patient 16", "result": "did not affect"}, {"measurement": "intracellular NMP, NDP and NTP levels", "setting": "[19]; blasts from Patient 16 (weakest exposure)", "result": "did not affect levels of NMP, NDP, and NTP"}, {"measurement": "intracellular NMP and NDP levels", "setting": "[19]; [23]", "result": "significantly increased"}, {"measurement": "intracellular NTP levels", "setting": "[19]; [23]", "result": "significantly decreased"}, {"measurement": "NAD+ levels", "setting": "[19]; blasts from Patient 17, p = 0.03", "result": "NAD+ levels significantly decreased"}, {"measurement": "NAD+ levels", "setting": "[19]; blasts from Patient 19", "result": "NAD+ levels significantly increased"}, {"measurement": "intracellular NTP levels", "setting": "[19]; blasts from Patient 19 (lower exposure), p<0.05", "result": "significantly reduced NTP levels"}, {"measurement": "ratio between mitochondrial and genomic DNA in blasts", "setting": "[20]", "result": "significant increase"}, {"measurement": "spontaneous pain: time in the chamber associated with pain relief", "setting": "[4]; IACS-010759-treated vs vehicle-treated mice", "result": "spent significantly more time in the chamber associated with pain relief"}, {"measurement": "OCR in dorsal root ganglia", "setting": "[5]; 3–4 hours and 5 weeks after the last dose", "result": "dose-dependently inhibited OCR"}]}]}
